Measured values reported in PubChem BioAssay AID504449 (Broad Institute, 2011).
Inconclusive results are not listed. Activity calls are given as the source filed them.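 Rule for the calls: active = compounds lowering viability signal with fitted half-maximal potency within ten times the top dose, in every repeat run; inconclusive = repeat runs disagree, or weak flat or poorly fitted curves; inactive = every run inactive, including flat or rising signals.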

How the values were obtained:
[1] = breast CSC-like cell growth inhibition – CellTiter-Glo luminescence, powder samples, set 4, dose response (AID 504449); settings: HMLE_shECad breast CSC viability, CellTiter-Glo, 72 h; at 30 µM (top of the series)
Method in brief: (§1)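 Timing: ≥4 h cell settling at 37 °C, ~70-74 h compound exposure. System: HMLE_shECad cells, E-cadherin knockdown, EMT-induced breast cancer stem cell model. Detection: CellTiter-Glo luminescence, reagent diluted 1:3 in PBS, 12 min.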

[2] = test system: HMLE_shECad breast CSC viability, CellTiter-Glo, 72 h; assay: as above
Method in brief: as §1

O=C(Nc1nccs1)c1ccc(COc2ccccc2)o1
activity change, negative = inhibition [1]: 6.69% (inactive)

Cc1csc(NC(=O)c2ccc(COc3ccc(Cl)cc3)o2)n1
AC50 [2]: 2.82 µM

COc1ccccc1OCc1ccc(C(=O)Nc2nc(C)cs2)o1
AC50 [2]: 1.63 µM

O=S(=O)(/C=C/c1ccccc1)NC1=NCCS1
activity change, negative = inhibition [1]: 14.4% (inactive)

O=C(NC1=NCCS1)/C(F)=C/c1ccccc1
activity change, negative = inhibition [1]: 10.8% (inactive)

O=C(N/N=C/c1ccn[nH]1)c1cc2ccccc2o1
activity change, negative = inhibition [1]: 26.2% (inactive)

Cc1csc(NC(=O)c2ccc(COc3ccc(OC(F)(F)F)cc3)o2)n1
AC50 [2]: 3.16 µM

COc1ccc(OCc2ccc(C(=O)Nc3nc(C)cs3)o2)cc1
AC50 [2]: 29.4 µM

O=C(/C=C/c1cccc(Cl)c1)NC1=NCCS1
AC50 [2]: 15 µM

O=C(N/N=C/c1ccc[nH]1)C1COc2cc3ccccc3cc2O1 (stereo not given)
AC50 [2]: 4.2 µM

O=C(COc1c(Cl)cc(Cl)cc1Cl)N/N=C/c1ccn[nH]1
activity change, negative = inhibition [1]: 6.67% (inactive)

O=C(Nc1ccccn1)c1ccc(COc2ccccc2)o1
activity change, negative = inhibition [1]: -28.5% (inactive)

O=C(c1ccc(COc2ccccc2)o1)N1CCOCC1
activity change, negative = inhibition [1]: 2% (inactive)

C(=C\c1ccccc1)/CNC1=NCCS1
activity change, negative = inhibition [1]: 10.6% (inactive)

Cc1csc(NC(=O)c2ccc(COc3ccc(C#N)cc3)o2)n1
AC50 [2]: 11.5 µM

O=C(COc1ccc2ccccc2c1Br)N/N=C/c1ccc[nH]1
AC50 [2]: 1.11 µM

Cc1csc(NC(=O)c2ccc(CO)o2)n1
activity change, negative = inhibition [1]: -1.83% (inactive)

CC(C)c1ccc(/C=C/C(=O)Nc2nccs2)cc1
AC50 [2]: 3.54 µM

CC(C)(C)c1ccc(C2CC2C(=O)N/N=C/c2ccc[nH]2)cc1 (stereo not given)
AC50 [2]: 0.787 µM

COc1ccccc1OCC(=O)N/N=C/c1ccc[nH]1
activity change, negative = inhibition [1]: 9.18% (inactive)

Cc1csc(NC(=O)c2ccc(COc3cccc(C#N)c3)o2)n1
AC50 [2]: 2.07 µM

Cc1csc(NC(=O)c2ccc(COc3ccccc3C(F)(F)F)o2)n1
AC50 [2]: 0.065 µM

CC(C)c1ccc(/C=C/C(=O)Nc2nncs2)cc1
AC50 [2]: 13.6 µM

COc1cccc(OCc2ccc(C(=O)Nc3nc(C)cs3)o2)c1
AC50 [2]: 0.081 µM

Cn1ccnc1NC(=O)c1ccc(COc2ccccc2)o1
activity change, negative = inhibition [1]: -15.5% (inactive)

Cc1csc(NC(=O)c2ccc(COc3ccccc3F)o2)n1
AC50 [2]: 0.019 µM

Cc1cccc(OCC(=O)N/N=C/c2ccc[nH]2)c1C
AC50 [2]: 24.6 µM

CC(C)c1ccc(/C=C/C(=O)NCc2ccccc2)cc1
activity change, negative = inhibition [1]: -6.44% (inactive)

Cc1csc(NC(=O)c2ccc(COc3ccc(F)cc3)o2)n1
AC50 [2]: 5.65 µM

O=C(COc1ccc(Br)cc1)N/N=C/c1ccc[nH]1
AC50 [2]: 15.3 µM

Cc1ccc(C)c(OCC(=O)N/N=C/c2ccc[nH]2)c1
AC50 [2]: 9.05 µM

O=C(/C=C/c1ccc(C(F)(F)F)cc1)NC1=NCCS1
activity change, negative = inhibition [1]: -1.72% (inactive)

Cc1csc(NC(=O)c2ccc(COc3ccc(C(F)(F)F)cc3)o2)n1
AC50 [2]: 2.01 µM

O=C(COc1ccc(Cl)cc1Br)N/N=C/c1ccc[nH]1
AC50 [2]: 3.16 µM

O=C(CSc1cc(Cl)ccc1Cl)N/N=C/c1ccc[nH]1
AC50 [2]: 2.27 µM

CC[C@@H](C(=O)O)C1CC[C@H](C)C([C@@H](C)[C@H](O)[C@H](C)C(=O)[C@H](CC)C2O[C@]3(C=C[C@@H](O)[C@]4(CC[C@@](C)(C5CC[C@](O)(CC)[C@H](C)O5)O4)O3)[C@H](C)C[C@@H]2C)O1 (stereo not given in full)
AC50 [2]: 0.01 µM

Cc1csc(NC(=O)c2ccc(COc3cccc(Cl)c3)o2)n1
AC50 [2]: 0.572 µM

CC(C)c1ccc(/C=C/C(=O)N2CCOCC2)cc1
activity change, negative = inhibition [1]: 17.8% (inactive)

CC(C)c1ccc(/C=C/C(=O)Nc2ccccn2)cc1
AC50 [2]: 25.5 µM

O=C(N/N=C/c1ccc[nH]1)C1CC1c1ccccc1 (stereo not given)
AC50 [2]: 12.9 µM

C/C(=C\c1ccccc1)C(=O)NC1=NCCS1
activity change, negative = inhibition [1]: 8.28% (inactive)

O=C(Nc1nc2cccc(Cl)c2s1)c1ccc(COc2ccccc2)o1
AC50 [2]: 4.49 µM

Cc1csc(NC(=O)c2ccc(COc3ccccc3Cl)o2)n1
AC50 [2]: 0.045 µM

CC(C)c1ccc(/C=C/C(=O)Nc2nccn2C)cc1
AC50 [2]: 4.65 µM

Cc1csc(NC(=O)c2ccc(COc3cccc(OC(F)(F)F)c3)o2)n1
AC50 [2]: 0.439 µM

Cc1cc(C)c(/C=N/NC(=O)COc2c(Cl)cc(Cl)cc2Cl)[nH]1
activity change, negative = inhibition [1]: -14.5% (inactive)

Cc1ccc(/C=C/C(=O)NC2=NCCS2)cc1
AC50 [2]: 16 µM

Cc1ccc2cc(C(=O)NC3=NCCS3)n(C)c2c1
activity change, negative = inhibition [1]: -17.3% (inactive)

O=C(COc1ccc(Cl)cc1Cl)N/N=C/c1ccn[nH]1
activity change, negative = inhibition [1]: 1.84% (inactive)

Cc1csc(NC(=O)c2ccc(COc3ccccc3C#N)o2)n1
AC50 [2]: 0.917 µM

Cc1csc(NC(=O)c2ccc(COc3cccc(C(F)(F)F)c3)o2)n1
AC50 [2]: 1.57 µM

Cc1csc(NC(=O)c2ccc(COc3ccccc3OC(F)(F)F)o2)n1
AC50 [2]: 0.24 µM

CC(C)c1ccc(/C=C/C(=O)N(C)Cc2ccccc2)cc1
AC50 [2]: 19.2 µM

Cc1csc(NC(=O)c2ccc(COc3cccc(F)c3)o2)n1
AC50 [2]: 10.1 µM

COc1cccc(/C=C/C(=O)NC2=NCCS2)c1
activity change, negative = inhibition [1]: -21% (inactive)
